Key:
[1] = biological target: T1, Vascular endothelial growth factor receptor 2 (Homo sapiens, UniProt P35968); assay: Inhibition of human recombinant EE-tagged intracellular domain of KDR using biotin-EEEEYFELVAKKKK as substrate by HTRF assay
[2] = biological target: Fibroblast growth factor receptor (Homo sapiens, UniProt P22607+P11362+P22455+P21802); assay: Inhibition of human recombinant GST-tagged intracellular domain of FGFR using biotin-EEEEYFELV as substrate by HTRF assay
[3] = biological target: Epidermal growth factor receptor (Homo sapiens, UniProt P00533); assay: Inhibition of human recombinant His-tagged intracellular domain of EGFR using biotin-EEEEYFELV as substrate by HTRF assay
Chain of Epidermal growth factor receptor (P00533 whole entry, the tested form may be a part): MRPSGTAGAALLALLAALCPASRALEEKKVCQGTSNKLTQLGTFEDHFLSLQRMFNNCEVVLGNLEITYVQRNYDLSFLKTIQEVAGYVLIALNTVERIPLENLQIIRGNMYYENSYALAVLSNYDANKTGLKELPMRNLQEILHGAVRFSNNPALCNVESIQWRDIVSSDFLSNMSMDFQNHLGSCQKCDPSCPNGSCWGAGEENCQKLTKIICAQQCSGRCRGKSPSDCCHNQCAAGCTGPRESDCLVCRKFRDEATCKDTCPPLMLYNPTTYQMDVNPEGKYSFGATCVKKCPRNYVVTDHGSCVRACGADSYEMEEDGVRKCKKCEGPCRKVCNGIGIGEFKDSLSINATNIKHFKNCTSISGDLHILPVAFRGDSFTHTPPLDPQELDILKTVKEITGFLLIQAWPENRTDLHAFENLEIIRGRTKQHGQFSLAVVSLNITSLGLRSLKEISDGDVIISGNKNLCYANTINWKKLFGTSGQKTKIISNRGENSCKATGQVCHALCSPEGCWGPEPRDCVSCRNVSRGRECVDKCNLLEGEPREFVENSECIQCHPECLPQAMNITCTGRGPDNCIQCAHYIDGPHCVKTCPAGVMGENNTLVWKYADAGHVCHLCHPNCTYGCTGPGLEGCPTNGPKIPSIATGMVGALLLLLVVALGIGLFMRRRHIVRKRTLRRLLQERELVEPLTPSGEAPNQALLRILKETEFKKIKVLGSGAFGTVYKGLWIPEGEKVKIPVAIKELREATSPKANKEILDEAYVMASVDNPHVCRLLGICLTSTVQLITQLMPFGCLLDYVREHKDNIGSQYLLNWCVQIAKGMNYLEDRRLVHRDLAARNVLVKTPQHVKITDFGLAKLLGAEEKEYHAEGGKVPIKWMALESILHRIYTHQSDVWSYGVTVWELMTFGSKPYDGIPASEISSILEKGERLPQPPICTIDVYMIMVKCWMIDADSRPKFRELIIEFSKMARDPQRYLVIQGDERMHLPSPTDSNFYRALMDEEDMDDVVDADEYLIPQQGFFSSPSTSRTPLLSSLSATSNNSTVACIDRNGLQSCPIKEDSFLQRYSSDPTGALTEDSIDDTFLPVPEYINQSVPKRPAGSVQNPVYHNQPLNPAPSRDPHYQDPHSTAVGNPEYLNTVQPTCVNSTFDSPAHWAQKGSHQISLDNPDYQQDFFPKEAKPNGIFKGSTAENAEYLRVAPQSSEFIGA

[4] = biological target: Platelet-derived growth factor receptor (Homo sapiens, UniProt P09619+P16234); assay: Inhibition of human recombinant His-tagged intracellular domain of PDGFR using biotin-EEEEYFELV as substrate by HTRF assay
[5] = biological target: T1, Vascular endothelial growth factor receptor 2; assay: Inhibition of KDR autophosphorylation in HUVEC by Western blot analysis
Procedure, shortened: (§1)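 HUVECs at passages 2–4 were grown to 70% confluency and serum-starved 18 h in EBM-2 with 1.0% HI-FBS. Compound was added 1 h before 50 ng/mL rhVEGF. Cells were lysed on ice 5 min after stimulation and lysates immunoblotted, with actin used to normalize loading.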

[6] = biological target: T1, Vascular endothelial growth factor receptor 2; assay: Inhibition of KDR in HUVEC assessed as ERK1/2 phosphorylation by Western blot analysis; procedure, shortened: as §1
[7] = biological target: T1, Vascular endothelial growth factor receptor 2; assay: Inhibition of KDR in HUVEC assessed as AKT phosphorylation by Western blot analysis; procedure, shortened: as §1

T1 sequence (P35968 whole entry, the tested form may be a part): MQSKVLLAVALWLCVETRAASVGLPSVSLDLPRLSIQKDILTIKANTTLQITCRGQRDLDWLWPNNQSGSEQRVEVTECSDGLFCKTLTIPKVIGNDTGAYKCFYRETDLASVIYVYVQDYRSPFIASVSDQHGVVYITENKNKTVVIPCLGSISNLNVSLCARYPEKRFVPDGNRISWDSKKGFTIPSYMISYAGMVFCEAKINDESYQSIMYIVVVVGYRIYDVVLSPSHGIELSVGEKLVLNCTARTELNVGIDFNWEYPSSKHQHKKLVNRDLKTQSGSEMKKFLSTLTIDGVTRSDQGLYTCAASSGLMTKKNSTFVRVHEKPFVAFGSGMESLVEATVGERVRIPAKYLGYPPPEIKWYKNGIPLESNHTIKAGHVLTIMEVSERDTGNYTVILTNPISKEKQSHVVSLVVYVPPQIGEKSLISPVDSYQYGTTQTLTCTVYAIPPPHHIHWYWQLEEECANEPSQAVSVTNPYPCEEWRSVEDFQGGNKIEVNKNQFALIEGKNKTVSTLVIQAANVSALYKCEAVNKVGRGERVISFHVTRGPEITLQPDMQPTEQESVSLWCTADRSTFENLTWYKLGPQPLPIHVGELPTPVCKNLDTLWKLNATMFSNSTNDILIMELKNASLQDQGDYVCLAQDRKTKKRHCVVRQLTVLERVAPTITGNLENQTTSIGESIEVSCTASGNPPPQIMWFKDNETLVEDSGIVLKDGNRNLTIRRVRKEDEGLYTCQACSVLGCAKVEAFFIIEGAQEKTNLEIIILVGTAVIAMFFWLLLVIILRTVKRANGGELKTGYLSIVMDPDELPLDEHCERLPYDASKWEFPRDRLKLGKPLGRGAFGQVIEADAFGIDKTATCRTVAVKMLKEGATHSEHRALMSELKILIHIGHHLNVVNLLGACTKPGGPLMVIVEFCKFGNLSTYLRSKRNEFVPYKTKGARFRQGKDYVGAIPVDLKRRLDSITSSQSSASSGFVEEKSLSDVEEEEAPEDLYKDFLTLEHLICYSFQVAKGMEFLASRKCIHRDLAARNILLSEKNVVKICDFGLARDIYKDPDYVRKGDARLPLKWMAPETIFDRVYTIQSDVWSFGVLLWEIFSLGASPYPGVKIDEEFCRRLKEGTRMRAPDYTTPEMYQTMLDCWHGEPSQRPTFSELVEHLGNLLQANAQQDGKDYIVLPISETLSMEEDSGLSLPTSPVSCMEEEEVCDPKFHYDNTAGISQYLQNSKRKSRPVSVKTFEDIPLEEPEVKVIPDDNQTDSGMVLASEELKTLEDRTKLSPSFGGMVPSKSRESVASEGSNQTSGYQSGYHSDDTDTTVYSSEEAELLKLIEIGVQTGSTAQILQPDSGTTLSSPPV

| Compound | IC50 [1] [µM] | IC50 [2] [µM] | IC50 [3] [µM] | IC50 [4] [µM] | inhibition [5] | inhibition [6] | inhibition [7] |
| --- | --- | --- | --- | --- | --- | --- | --- |
| COc1ccc(N2Cc3cnc(Nc4ccccc4)nc3N([C@@H]3CC[C@@H](O)C3)C2=O)cc1 | 0.012 | 0.035 | 0.239 | 0.028 | – | – | – |
| COc1ccc(N2Cc3cnc(Nc4ccccc4)nc3N([C@H]3CC[C@H](O)C3)C2=O)cc1 | 0.015 | 0.037 | 0.365 | 0.033 | – | – | – |
| COc1ccc(N2Cc3cnc(Nc4ccccc4)nc3N([C@@H]3CC[C@@H](O)C3)C2=O)cc1 (racemic) | – | – | – | – | Dose-dependent effect | Dose-dependent effect | Dose-dependent effect |

From ChEMBL document CHEMBL1949512, “RO4383596, an orally active KDR, FGFR, and PDGFR inhibitor: synthesis and biological evaluation” (Bioorg Med Chem, 2005)
